{
  "source": "paper PMC4489158",
  "about": "(Biochemistry, 2009)",
  "key": {"[1]": {"system": "γ-secretase cleavage of APLP1 (APLP1 ICD production)", "assay": "ICD in vitro generation", "type": "biochemical, human", "settings": "for effect on ICD production from APLP1: tested between 100 and 500 µM"}, "[2]": {"target": "γ-secretase cleavage of APLP2 (APLP2 ICD production) (Cricetulus griseus, UniProt A0A061HTR1+A0A061IL97+A0A8C2QG42+G3HNF2)", "assay": "ICD in vitro generation", "type": "biochemical, human", "settings": "for effect on ICD production from APLP2: tested between 100 and 500 µM"}, "[3]": {"system": "γ-secretase processing of APP (APP CTFs)", "assay": "CTF accumulation in intact CHO cells expressing APP-His", "type": "cell-based, Chinese hamster", "settings": "overnight (14 h)", "procedure,_shortened": "(§1)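 CHO cells stably expressing full-length human His-tagged APP or APLP1 (zeocin selection) were grown to confluence in six-well plates, then treated overnight (~14 h) with test compound or vehicle. Cells were lysed in NP-40 buffer with protease inhibitors. Equal protein (BCA) was immunoblotted with TetraHis antibody and ECL. CTF bands were quantified as fold over vehicle, with at least three measurements, and significance was assessed by two-way ANOVA.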"}, "[4]": {"system": "γ-secretase processing of APLP1 (APLP1 CTFs)", "assay": "CTF accumulation in intact CHO cells expressing APLP1-His", "type": "cell-based, Chinese hamster", "settings": "overnight (14 h)", "procedure,_shortened": "as §1"}, "[5]": {"target": "γ-secretase cleavage of APP (APP ICD production) (Cricetulus griseus, UniProt A0A061HTR1+A0A061IL97+A0A8C2QG42+G3HNF2)", "assay": "ICD in vitro generation", "type": "biochemical, human", "settings": "for concentration at which APP ICD production is decreased: microsomes; for effect on ICD production from APP: tested between 100 and 500 µM"}, "[6]": {"system": "γ-secretase (Aβ42, Aβ38, Aβ40 production)", "settings": "cited from earlier work"}, "[7]": {"settings": "cited from earlier work"}},
  "data": [
    {"molecule": "C[C@H](NC(=O)Cc1cc(F)cc(F)c1)C(=O)NC(C(=O)OC(C)(C)C)c1ccccc1", "note": "(stereo partly drawn) [DAPT, N-[N-(3,5-difluoro-phenacetyl)-l-alanyl]-S-phenylglycine tert-butyl ester]", "values": [
      {"measurement": "IC50", "setting": "[1]; read-out: IC50 of γ-secretase processing of APLP1 (ICD production)", "value": 95.7, "unit": "nM"}
    ]},
    {"molecule": "CC(C(=O)O)c1cccc(Oc2cc(Cl)cc(Cl)c2)c1", "note": "(centres unmarked) [FT-9, 2-[3-(3,5-dichlorophenoxy)phenyl]propanoic acid]", "values": [
      {"measurement": "concentration at which APLP2 ICD production is decreased", "setting": "[2]; microsomes", "value": "≥ 100", "unit": "µM"},
      {"measurement": "inhibition at 500 µM", "setting": "[2]; read-out: reduction of APLP2 ICDs", "value": "70 to 75", "unit": "%"},
      {"measurement": "concentration causing accumulation of APP CTFs", "setting": "[3]", "value": "≥ 5", "unit": "µM"},
      {"measurement": "concentration required to cause a 2-fold increase in APP CTFs", "setting": "[3]", "value": "3.4 ± 0.4", "unit": "µM"},
      {"measurement": "concentration causing significant accumulation of APLP1 CTFs", "setting": "[4]", "value": "≥ 20", "unit": "µM"},
      {"measurement": "concentration required to cause a 2-fold increase in APLP1 CTFs", "setting": "[4]", "value": "25.7 ± 8.9", "unit": "µM"},
      {"measurement": "concentration at which APP ICD production is decreased", "setting": "[5]", "value": "≥ 100", "unit": "µM"},
      {"measurement": "inhibition at 500 µM", "setting": "[5]; read-out: reduction of APP ICDs", "value": "70 to 75", "unit": "%"},
      {"measurement": "reduction of APLP1 ICDs", "setting": "[1]; 500 µM, highest concentration tested", "value": "~ 38%"},
      {"measurement": "concentration at which APLP1 ICD production is decreased", "setting": "[1]; microsomes", "value": "≥ 100", "unit": "µM"}
    ]},
    {"molecule": "C[C@@H](C(=O)O)c1ccc(-c2ccccc2)c(F)c1", "note": "[R-flurbiprofen, 2-(3-fluoro-4-phenylphenyl)propanoate]", "values": [
      {"measurement": "effect on Aβ38 levels", "setting": "[6]", "value": "increase"},
      {"measurement": "effect on Aβ42 levels", "setting": "[6]", "value": "reducing"},
      {"measurement": "effect on ICD production from APLP2", "setting": "[2]", "value": "weak inhibitory effect"},
      {"measurement": "concentration at which APP ICD production is decreased", "setting": "[5]", "value": "≥ 400", "unit": "µM"},
      {"measurement": "effect on ICD production from APP", "setting": "[5]", "value": "weakly inhibited"},
      {"measurement": "brain penetrance", "setting": "[7]", "value": "poor"},
      {"measurement": "effect on ICD production from APLP1", "setting": "[1]", "value": "unaffected"}
    ]},
    {"molecule": "C[C@H](NC(=O)Cc1cc(F)cc(F)c1)C(=O)N[C@H]1N=C(c2ccccc2)c2ccccc2N(C)C1=O", "note": "[compound E, (2S)-2-{[(3,5-Difluorophenyl)acetyl]amino}-N-[(3S)-1-methyl-2-oxo-5-phenyl-2,3-dihydro-1H-1,4-benzodia-zepin-3-yl]propanamide]", "values": [
      {"measurement": "concentration needed for a 2-fold increase in CTF band signal, APP", "setting": "[3]", "value": "0.27 ± 0.01", "unit": "nM"},
      {"measurement": "concentration needed for a 2-fold increase in CTF band signal, APLP1", "setting": "[4]", "value": "0.24 ± 0.22", "unit": "nM"}
    ]},
    {"molecule": "propan-2-yl 2-[4-(4-chlorobenzoyl)phenoxy]-2-ethylpropanoate [fenofibrate]", "values": [
      {"measurement": "effect on level of production of Aβ38", "setting": "[6]", "value": "reduces"},
      {"measurement": "effect on level of production of Aβ42", "setting": "[6]", "value": "increases"},
      {"measurement": "effect on levels of Aβ40", "setting": "[6]", "value": "almost unchanged"},
      {"measurement": "effect on ICD production from APLP2", "setting": "[2]", "value": "unaffected"},
      {"measurement": "effect on ICD production from APP", "setting": "[5]", "value": "unaffected"},
      {"measurement": "effect on ICD production from APLP1", "setting": "[1]", "value": "unaffected"}
    ]}
  ]
}
